Measured values of several laboratories.
Effect on: cell growth or viability

CC(=O)OC1c2c(ccc3ccc(=O)oc23)OC(C)(C)C1OC(=O)C(C)(O)C(C)O (centres unmarked) — IC50 (HCT-116; WST-1): 16.1 µM
COc1cc2c(OC)nc3c4cc5c(cc4cc(OCCN4CCC(N6CCCCC6)CC4)c3c2cc1OC)OCO5 — GI50 (HCT-116; MTT): 11 µM
CC[C@H](C)C(=O)O[C@H]1C[C@H](O)C=C2C=C[C@H](C)[C@H](CC[C@@H](O)C[C@@H](O)CC(=O)O)[C@H]21 — IC50 (HCT-116; SRB; 72 h): 3.52 µM
C/C=C(/C)C(=O)O[C@@H]1[C@H](OC(C)=O)c2c(ccc3ccc(=O)oc23)OC1(C)C — IC50 (HCT-116; WST-1): 55.8 µM
COC(=O)c1c(C)ncn1CC(c1c[nH]c2cc(Br)ccc12)c1c[nH]c2cc(Br)ccc12 — CC50 (DH82; MTS; 24 h): > 20 µM
COc1cc2c(OC)nc3c4cc5c(cc4cc(OC(C)=O)c3c2cc1OC)OCO5 — GI50 (HCT-116; MTT): 1.3 µM
COC(=O)[C@]1(O)C[C@@H](O)[C@@H](O)[C@H](OC(=O)/C=C/c2ccc(O)c(O)c2)C1 — IC50 (HCT-116; WST-1): 30.8 µM
CCc1ncn(CC(c2c[nH]c3ccc(C)cc23)c2c[nH]c3ccc(C)cc23)c1C(=O)OC — CC50 (DH82; MTS; 24 h): > 20 µM
COc1ccc(S(=O)(=O)ON=C2C=C(C)C(=O)C(C)=C2)cc1 — CC50 (HCT-116): 7.4 µM
CCOC(=O)c1c(C)ncn1CC(c1cn(C)c2ccc([N+](=O)[O-])cc12)c1cn(C)c2ccc([N+](=O)[O-])cc12 — CC50 (DH82; MTS; 24 h): > 20 µM
O=c1[nH]cc(F)c(=O)[nH]1 — CC50 (AGS; crystal violet; 72 h): 769 µM
